In ChEMBL document CHEMBL4033792, “Structure-Activity Relationship in Monosaccharide-Based Toll-Like Receptor 4 (TLR4) Antagonists” (J Med Chem, 2018):
Activity calls are given as the source filed them. No cut-off for these calls is given here.

Legend:
[1] = target: Toll-like receptor 4 (Mus musculus) (UniProt Q9QUK6); assay: Agonist activity at TLR4 in mouse RAW blue cells assessed as increase in NF-kappaB activation-mediated SEAP production up to 10 uM measured after 20 hrs by SEAP reporter gene assay
Toll-like receptor 4 (Mus musculus), sequence (Q9QUK6 whole entry, looked up): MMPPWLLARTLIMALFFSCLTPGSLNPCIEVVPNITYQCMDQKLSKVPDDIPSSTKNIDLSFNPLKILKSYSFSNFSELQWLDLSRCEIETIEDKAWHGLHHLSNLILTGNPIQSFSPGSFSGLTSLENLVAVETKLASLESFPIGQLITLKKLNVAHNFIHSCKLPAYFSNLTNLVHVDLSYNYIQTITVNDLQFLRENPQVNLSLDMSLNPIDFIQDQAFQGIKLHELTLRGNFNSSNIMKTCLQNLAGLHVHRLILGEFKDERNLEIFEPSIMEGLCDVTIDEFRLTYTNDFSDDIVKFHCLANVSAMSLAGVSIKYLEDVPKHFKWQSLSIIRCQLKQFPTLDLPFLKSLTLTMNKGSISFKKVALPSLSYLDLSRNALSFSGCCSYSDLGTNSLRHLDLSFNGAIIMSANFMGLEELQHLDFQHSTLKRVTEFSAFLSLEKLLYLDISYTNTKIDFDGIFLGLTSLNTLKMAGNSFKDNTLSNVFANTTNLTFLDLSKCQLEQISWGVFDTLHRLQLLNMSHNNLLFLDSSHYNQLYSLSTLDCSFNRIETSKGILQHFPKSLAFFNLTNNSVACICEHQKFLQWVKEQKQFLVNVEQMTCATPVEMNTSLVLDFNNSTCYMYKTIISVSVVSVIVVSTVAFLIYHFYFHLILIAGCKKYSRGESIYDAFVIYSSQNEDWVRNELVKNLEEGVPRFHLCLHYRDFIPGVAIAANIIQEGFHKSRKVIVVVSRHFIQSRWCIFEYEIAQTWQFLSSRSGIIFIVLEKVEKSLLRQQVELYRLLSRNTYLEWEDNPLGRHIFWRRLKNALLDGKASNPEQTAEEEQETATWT

[2] = Cytotoxicity against HEK-Blue cells assessed as reduction in cell viability at 10 uM after overnight incubation by MTT assay; assay type: cell-based; settings: human
Summary of the method: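 MTT viability assay in HEK-Blue hTLR4 cells seeded at 4 × 10^4/well in phenol red-free DMEM and incubated overnight. Cells then treated overnight with the highest compound concentration used in the activity assays (10 μM). MTT (5 mg/mL in PBS) added for 3 h; formazan dissolved in 0.1 N HCl/2-propanol; absorbance 570 nm. Normalized to untreated (PBS) control; mean ± SEM of three independent experiments.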

[3] = test system: THP-1; assay: Cytotoxicity against human THP1 cells assessed as reduction in cell viability up to 10 uM after 24 hrs in absence of LPS by MTT asssay; assay type: cell-based; settings: thp-1, 24 h
Summary of the method: (§1)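 THP-1 monocytes in RPMI with 10% heat-inactivated FBS, used at 0.5 × 10^6 cells/mL. Cells exposed to compounds at 0–10 μM, with or without LPS (100 ng/mL), for up to 24 h. Viability read by MTT assay.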

[4] = test system: THP-1; assay: Cytotoxicity against human THP1 cells assessed as reduction in cell viability up to 10 uM after 24 hrs in presence of LPS by MTT asssay; assay type: cell-based; settings: thp-1, 24 h
Summary of the method: as §1

[5] = target: Toll-like receptor 4 (Mus musculus) (UniProt Q9QUK6); assay: Antagonist activity at TLR4 in mouse RAW blue cells assessed as inhibition of LPS-induced NF-kappaB activation-mediated SEAP production up to 10 uM preincubated for 30 mins followed by LPS addition measured after 16 hrs by NF-kappaB reporter gene assay
[6] = target: Toll-like receptor 4 (Homo sapiens, UniProt O00206); assay: Antagonist activity at human TLR4 expressed in HEK blue cells assessed as inhibition of LPS-induced NF-kappaB activation-mediated SEAP production preincubated for 30 mins followed by LPS addition measured after overnight incubation in absence of light by NF-kappaB reporter gene assay; assay type: cell-based
Toll-like receptor 4, sequence (O00206 whole entry): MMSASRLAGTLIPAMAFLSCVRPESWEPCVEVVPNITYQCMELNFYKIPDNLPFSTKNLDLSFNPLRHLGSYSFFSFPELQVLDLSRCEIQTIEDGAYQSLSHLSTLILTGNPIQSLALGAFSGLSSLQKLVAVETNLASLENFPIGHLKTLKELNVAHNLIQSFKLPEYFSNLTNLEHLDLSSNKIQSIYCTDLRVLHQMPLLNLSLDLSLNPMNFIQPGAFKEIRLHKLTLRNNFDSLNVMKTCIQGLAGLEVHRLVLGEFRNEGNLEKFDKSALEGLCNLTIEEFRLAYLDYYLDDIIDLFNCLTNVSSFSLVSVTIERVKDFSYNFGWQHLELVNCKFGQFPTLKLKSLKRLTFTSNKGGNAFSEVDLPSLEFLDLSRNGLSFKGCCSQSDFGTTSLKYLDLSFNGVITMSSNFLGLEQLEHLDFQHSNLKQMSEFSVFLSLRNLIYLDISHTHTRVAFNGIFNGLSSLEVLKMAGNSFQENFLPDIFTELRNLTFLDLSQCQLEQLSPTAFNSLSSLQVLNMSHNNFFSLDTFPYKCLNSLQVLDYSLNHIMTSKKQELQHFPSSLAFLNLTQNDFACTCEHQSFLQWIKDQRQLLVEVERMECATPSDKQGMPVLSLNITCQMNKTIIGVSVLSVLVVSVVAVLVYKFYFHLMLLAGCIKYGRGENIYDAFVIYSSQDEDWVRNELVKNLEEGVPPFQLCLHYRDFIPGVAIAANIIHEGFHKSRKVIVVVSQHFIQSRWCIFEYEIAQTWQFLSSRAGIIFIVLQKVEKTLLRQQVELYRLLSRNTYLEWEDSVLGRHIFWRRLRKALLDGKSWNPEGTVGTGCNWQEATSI
Summary of the method: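 HEK-Blue hTLR4 cells (stably expressing hTLR4, hMD-2, hCD14 and an NF-κB/AP-1-driven SEAP reporter) seeded at 4 × 10^4/well, incubated overnight at 37 °C. Compound (in water or DMSO–H2O 1:1) added 30 min before 100 ng/mL E. coli O55:B5 LPS, then overnight incubation. Supernatant SEAP read with pNPP, 2–4 h in the dark at room temperature, OD 405 nm. Normalized to LPS alone; four-parameter logistic fit for IC50; ≥3 independent experiments.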

[7] = target: Toll-like receptor 4 (Mus musculus) (UniProt Q9QUK6); assay: Antagonist activity at TLR4 in mouse RAW blue cells assessed as inhibition of LPS-induced NF-kappaB activation-mediated SEAP production preincubated for 30 mins followed by LPS addition measured after 16 hrs by NF-kappaB reporter gene assay

Activity [1]	inhibition [5]	IC50 [6]	inhibition [6]	IC50 [7]	SMILES	Activity [2]	Activity [3]	Activity [4]
Not Active	inactive				CCCCCCCCCCCCCCCC(=O)N[C@H]1[C@@H](OP(=O)([O-])O)O[C@H](CO)[C@@H](OP(=O)([O-])O)[C@@H]1OC(=O)CCCCCCCCCCCCCCC.[Na+].[Na+]	Non-Toxic	Non-Toxic	Non-Toxic
Not Active		630 nM	Dose-dependent effect	1.7 µM	CCCCCCCCCCCC(=O)N[C@H]1[C@@H](OP(=O)([O-])O)O[C@H](CO)[C@@H](OP(=O)([O-])O)[C@@H]1OC(=O)CCCCCCCCCCC.[Na+].[Na+]	Non-Toxic	Non-Toxic	Non-Toxic
Not Active		2000 nM	Dose-dependent effect	7.7 µM	CCCCCCCCCCCCCC(=O)N[C@H]1[C@@H](OP(=O)(O)O)O[C@H](CO)[C@@H](OP(=O)(O)O)[C@@H]1OC(=O)CCCCCCCCCCCCC		Non-Toxic	Non-Toxic

SMILES	Activity [1]	inhibition [5]	IC50 [6]	inhibition [6]	IC50 [7]	Activity [2]	Activity [3]	Activity [4]
CCCCCCCCCC(=O)N[C@H]1[C@@H](OP(=O)([O-])O)O[C@H](CO)[C@@H](OP(=O)([O-])O)[C@@H]1OC(=O)CCCCCCCCC.[Na+].[Na+]	Not Active		5450 nM	Dose-dependent effect	42 µM	Non-Toxic	Non-Toxic	Non-Toxic
